Assay results published in ChEMBL document CHEMBL1156597, “Structure-activity relationship of kahalalide F synthetic analogues” (J Med Chem, 2008).

Columns and labels:
HeLa = test: Cytotoxicity against human HeLa cells after 48 hrs by SRB assay; format: functional; conditions: for CC50: read-out: LC50 (the source's name)
Summary of the method: (§1)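 Cells grown in RPMI 1640 with 10% FBS and penicillin/streptomycin at 37 °C and 5% CO₂, trypsinized, then seeded at 5 × 10³/well. After 18 h drug-free attachment, samples in DMSO/EtOH/PBS (0.5:0.5:99) were added for 48 h continuous exposure. Cells were fixed with cold TCA (1 h, 4 °C) and stained with SRB (10 min). Tris-solubilized stain read at 490 nm. Triplicate wells, mean ± SD; GI₅₀ derived.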

PANC-1 = test: Cytotoxicity against human PANC1 cells after 48 hrs by SRB assay; format: functional; conditions: PANC-1, 48 h; for CC50: read-out: LC50 (the source's name); summary of the method: as §1
HT-29 = test: Cytotoxicity against human HT29 cells after 48 hrs by SRB assay; format: functional, cell-based; conditions: Homo sapiens, HT-29, 48 h; for CC50: read-out: LC50 (the source's name); summary of the method: as §1
SK-MEL-28 = test: Cytotoxicity against human SK-MEL-28 cells after 48 hrs by SRB assay; format: functional, cell-based; conditions: Homo sapiens, SK-MEL-28, 48 h; for CC50: read-out: LC50 (the source's name); for GI50: read-out: GI50; summary of the method: as §1
DU-145 = test: Cytotoxicity against human DU145 cells after 48 hrs by SRB assay; format: functional, cell-based; conditions: Homo sapiens, DU-145, 48 h; for CC50: read-out: LC50 (the source's name); summary of the method: as §1
LoVo [1] = test: Cytotoxicity against human LoVo cells after 48 hrs by SRB assay; format: functional; conditions: for CC50: read-out: LC50 (the source's name)
[2] = Cytotoxicity against human HeLa-APL cells after 48 hrs by SRB assay; format: functional; summary of the method: as §1
[3] = Cytotoxicity against human IGROV cells after 48 hrs by SRB assay; format: functional; conditions: for CC50: read-out: LC50 (the source's name); summary of the method: as §1
K562 = test: Cytotoxicity against human K562 cells after 48 hrs by SRB assay; format: functional; conditions: K562, 48 h, read-out: LC50 (the source's name); summary of the method: as §1
A549 = test: Cytotoxicity against human A549 cells after 48 hrs by SRB assay; format: functional, cell-based; conditions: Homo sapiens, A549, 48 h; for GI50: read-out: GI50; summary of the method: as §1
LoVo [4] = test: Cytotoxicity against human doxorubicin resistant LoVo cells after 48 hrs by SRB assay; format: functional; conditions: for CC50: read-out: LC50 (the source's name); summary of the method: as §1
[5] = Cytotoxicity against human IGROV-ET cells after 48 hrs by SRB assay; format: functional; conditions: for CC50: read-out: LC50 (the source's name); summary of the method: as §1

Structure (SMILES)	CC50 (HeLa) [nM]	GI50 (PANC-1) [nM]	TGI (PANC-1) [µM]	CC50 (PANC-1) [nM]	CC50 (HT-29) [µM]	CC50 (SK-MEL-28) [nM]	CC50 (DU-145) [nM]	GI50 (LoVo [1]) [nM]	TGI (LoVo [1]) [µM]	CC50 (LoVo [1]) [µM]	LC50 (concentration giving 50% net cell kill) [2] [nM]	CC50 [3] [nM]	CC50 (K562) [µM]	LC50 (A549) [nM]	CC50 (LoVo [4]) [nM]	GI50 ([5]; read-out: GI50) [nM]	CC50 [5] [nM]	GI50 (HT-29) [nM]	TGI (HT-29) [µM]	TGI (SK-MEL-28) [nM]	further results
C/C=C1\NC(=O)[C@H](Cc2ccccc2)NC(=O)[C@H](C(C)C)NC(=O)[C@@H]([C@H](C)CC)NC(=O)[C@H](NC(=O)[C@H](NC(=O)[C@H](CCCN)NC(=O)[C@H]2CCCN2C(=O)[C@H](NC(=O)[C@@H](NC(=O)[C@@H](NC(=O)[C@H](NC(=O)CCCC(C)C)C(C)C)[C@@H](C)O)C(C)C)C(C)C)[C@H](C)CC)[C@H](C)OC(=O)[C@H](C(C)C)NC1=O	1610	1680	4.98	2830	5.26	1990	1700	5490	8.66	5.04	1840	1390	4.27	1830	5060	1220	1170				TGI [5]: 2860 nM
CC[C@@H]1NC(=O)[C@H](Cc2ccccc2)NC(=O)[C@@H](C(C)C)NC(=O)[C@@H]([C@H](C)CC)NC(=O)[C@H](NC(=O)[C@H](NC(=O)[C@H](CCCN)NC(=O)[C@H]2CCCN2C(=O)[C@H](NC(=O)[C@@H](NC(=O)[C@@H](NC(=O)[C@H](NC(=O)CCCC(C)C)C(C)C)[C@@H](C)O)C(C)C)C(C)C)[C@H](C)CC)[C@H](C)OC(=O)[C@H](C(C)C)NC1=O	1600	3090	4.98	2830	5.25	1980	1700	3030	3.86	4.93	1840	1390	4.26	1830	2930	1640	1170	7350	9.27	3830	GI50 (SK-MEL-28): 4480 nM; TGI (DU-145): 3.07 µM; GI50 (DU-145; read-out: GI50): 3050 nM; TGI [3]: 2220 nM; GI50 ([3]; read-out: GI50): 2810 nM; GI50 (LoVo [4]): 2720 nM; TGI (LoVo [4]): 2820 nM; TGI [5]: 1430 nM
C/C=C1\NC(=O)[C@H](Cc2ccccc2)NC(=O)[C@@H](C(C)C)NC(=O)[C@@H]([C@H](C)CC)NC(=O)[C@H](NC(=O)[C@H](NC(=O)[C@H](CCCNC(=O)c2cc(F)c(F)c(F)c2F)NC(=O)[C@H]2CCCN2C(=O)[C@H](NC(=O)[C@@H](NC(=O)[C@@H](NC(=O)[C@H](NC(=O)CCCC(C)C)C(C)C)[C@@H](C)O)C(C)C)C(C)C)[C@H](C)CC)[C@H](C)OC(=O)[C@H](C(C)C)NC1=O	861	1580	1.58	1580	0.202	1060	831	84.2	0.0938	0.104	869	274	0.172	1040	87.8	332	441	116	0.0951	1060	GI50 (HeLa): 288 nM; TGI (HeLa): 685 nM; GI50 (SK-MEL-28): 984 nM; GI50 (DU-145): 831 nM; GI50 (DU-145; read-out: GI50): 726 nM; GI50 [2]: 493 nM; TGI [2]: 595 nM; GI50 [3]: 217 nM; GI50 ([3]; read-out: GI50): 182 nM; TGI (A549): 1040 nM; GI50 (A549): 1040 nM; GI50 [5]: 357 nM
C/C=C1\NC(=O)[C@H](Cc2ccccc2)NC(=O)[C@@H](C(C)C)NC(=O)[C@@H]([C@H](C)CC)NC(=O)[C@H](NC(=O)[C@H](NC(=O)[C@H](CCCN)NC(=O)[C@H]2CCCN2C(=O)[C@H](NC(=O)[C@@H](NC(=O)[C@@H](NC(=O)[C@@H](CCC(=O)O)NC(=O)CCCC(C)C)[C@@H](C)O)C(C)C)C(C)C)[C@H](C)CC)[C@H](C)OC(=O)[C@H](C(C)C)NC1=O	1570	5310	4.88	2770	3.01	1950	1660	1950	2.2	2.49	1800	844	3.04	1800	2430	1310	705	2910	2.96	3750	GI50 (HeLa): 2940 nM; TGI (HeLa): 2720 nM; GI50 (SK-MEL-28): 3730 nM; TGI (DU-145): 3.01 µM; GI50 (DU-145; read-out: GI50): 2840 nM; GI50 [2]: 2910 nM; TGI [2]: 3570 nM; TGI (A549): 2960 nM; GI50 (A549): 3250 nM; GI50 (LoVo [4]): 2030 nM; TGI (LoVo [4]): 2220 nM; GI50 [5]: 969 nM
C/C=C1\NC(=O)[C@H](Cc2ccccc2)NC(=O)[C@@H](C(C)C)NC(=O)[C@@H]([C@H](C)CC)NC(=O)[C@H](NC(=O)[C@H](NC(=O)[C@H](CCCN)NC(=O)[C@H]2CCCN2C(=O)[C@H](NC(=O)[C@@H](NC(=O)[C@@H](NC(=O)[C@H](N)C(C)C)[C@@H](C)O)C(C)C)C(C)C)[C@H](C)CC)[C@H](C)OC(=O)[C@H](C(C)C)NC1=O	1740	5490	5.39	3060	5.68	4140	1840	9460	9.36	5.45	1990	1500	4.61	1980	5470	4010	1260				TGI [5]: 3100 nM
C/C=C1\NC(=O)[C@H](Cc2ccccc2)NC(=O)[C@@H](C(C)C)NC(=O)[C@@H]([C@H](C)CC)NC(=O)[C@H](NC(=O)[C@H](NC(=O)[C@H](CCCN)NC(=O)[C@H]2CCCN2C(=O)[C@H](NC(=O)[C@@H](NC(=O)[C@@H](NC(=O)[C@@H](C)NC(=O)CCCC(C)C)[C@@H](C)O)C(C)C)C(C)C)[C@H](C)CC)[C@H](C)OC(=O)[C@H](C(C)C)NC1=O	963	1660	1.9	2180	3.34	1470	1200	1980	2.26	2.22	1180	828	3.31	1400	1850		714	3030	3.18	1700	GI50 (HeLa): 1030 nM; TGI (HeLa): 998 nM; GI50 (SK-MEL-28): 1990 nM; TGI (DU-145): 1.48 µM; GI50 (DU-145; read-out: GI50): 1810 nM; GI50 [2]: 1680 nM; TGI [2]: 1420 nM; TGI (A549): 1430 nM; GI50 (A549): 1460 nM; GI50 (LoVo [4]): 800 nM; TGI (LoVo [4]): 1270 nM
